Assay [1] deals with T1, Muscarinic acetylcholine receptor M1 (Homo sapiens, UniProt P11229).
T1 sequence (P11229 whole entry): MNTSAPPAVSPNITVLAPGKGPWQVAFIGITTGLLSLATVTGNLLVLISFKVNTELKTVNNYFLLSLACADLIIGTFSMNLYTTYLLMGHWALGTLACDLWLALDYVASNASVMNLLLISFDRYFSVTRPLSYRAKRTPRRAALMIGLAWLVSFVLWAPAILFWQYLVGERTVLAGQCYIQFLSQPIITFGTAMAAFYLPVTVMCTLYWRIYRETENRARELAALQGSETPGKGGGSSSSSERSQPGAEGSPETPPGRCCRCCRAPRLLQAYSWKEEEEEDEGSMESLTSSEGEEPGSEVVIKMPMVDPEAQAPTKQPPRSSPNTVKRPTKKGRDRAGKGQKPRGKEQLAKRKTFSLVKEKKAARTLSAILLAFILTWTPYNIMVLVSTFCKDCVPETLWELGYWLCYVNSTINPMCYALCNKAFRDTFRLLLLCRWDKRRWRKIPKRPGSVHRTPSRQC
In words: Binding affinity to cloned human muscarinic M1 receptor expressed in CHO cells. The conditions noted are these: for Log Ki: cho. Format: cell-based.

For assay [2], the target named is T2, Muscarinic acetylcholine receptor M4 (Homo sapiens, UniProt P08173).
T2 sequence (P08173 whole entry): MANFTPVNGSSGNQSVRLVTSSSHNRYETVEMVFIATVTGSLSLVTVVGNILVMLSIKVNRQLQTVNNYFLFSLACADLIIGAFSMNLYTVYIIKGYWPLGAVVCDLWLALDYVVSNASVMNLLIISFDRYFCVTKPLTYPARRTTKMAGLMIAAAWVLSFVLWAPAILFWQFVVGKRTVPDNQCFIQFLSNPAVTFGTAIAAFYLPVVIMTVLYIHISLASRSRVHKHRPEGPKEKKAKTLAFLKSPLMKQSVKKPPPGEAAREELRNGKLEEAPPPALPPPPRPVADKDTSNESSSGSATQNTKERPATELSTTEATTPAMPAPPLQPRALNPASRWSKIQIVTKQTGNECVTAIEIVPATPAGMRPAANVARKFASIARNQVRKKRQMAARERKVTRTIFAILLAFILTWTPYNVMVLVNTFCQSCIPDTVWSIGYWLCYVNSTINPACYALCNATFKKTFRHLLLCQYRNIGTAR
In words: Binding affinity to cloned human muscarinic M4 receptor expressed in CHO cells. In kind it is cell-based. As to conditions: for Log Ki: cho. The method, boiled down: (§1)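 Membranes from CHO cells stably expressing human hm2, hm4 or hm5 receptors, at 70, 50 and 25 µg/mL protein respectively. 0.2 nM [3H]NMS displaced by unlabelled ligand for 120 min at room temperature, in 25 mM sodium phosphate with 5 mM MgCl2, pH 7.4. Rapid filtration, then scintillation counting. Mean of at least three experiments.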

In assay [3] the target is T3, Muscarinic acetylcholine receptor M2 (Homo sapiens, UniProt P08172).
T3 sequence (P08172 whole entry): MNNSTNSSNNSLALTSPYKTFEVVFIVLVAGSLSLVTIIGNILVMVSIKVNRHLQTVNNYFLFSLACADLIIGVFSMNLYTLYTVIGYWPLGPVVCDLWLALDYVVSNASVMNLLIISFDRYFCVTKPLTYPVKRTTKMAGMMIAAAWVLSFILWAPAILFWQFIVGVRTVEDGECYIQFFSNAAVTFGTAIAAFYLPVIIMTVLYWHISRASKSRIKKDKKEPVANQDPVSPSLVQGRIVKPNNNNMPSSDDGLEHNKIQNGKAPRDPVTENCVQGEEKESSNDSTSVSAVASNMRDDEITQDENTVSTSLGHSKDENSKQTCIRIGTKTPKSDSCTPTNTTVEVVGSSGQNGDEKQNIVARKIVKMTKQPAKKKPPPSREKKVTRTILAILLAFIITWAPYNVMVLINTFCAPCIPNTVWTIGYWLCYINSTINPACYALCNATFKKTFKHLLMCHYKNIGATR
Nature of the assay: Binding affinity to cloned human muscarinic M2 receptor expressed in CHO cells. In kind it is cell-based. The method in brief:
as §1

The target in assay [4] is T4, Muscarinic acetylcholine receptor M5 (Homo sapiens, UniProt P08912).
T4 sequence (P08912 whole entry): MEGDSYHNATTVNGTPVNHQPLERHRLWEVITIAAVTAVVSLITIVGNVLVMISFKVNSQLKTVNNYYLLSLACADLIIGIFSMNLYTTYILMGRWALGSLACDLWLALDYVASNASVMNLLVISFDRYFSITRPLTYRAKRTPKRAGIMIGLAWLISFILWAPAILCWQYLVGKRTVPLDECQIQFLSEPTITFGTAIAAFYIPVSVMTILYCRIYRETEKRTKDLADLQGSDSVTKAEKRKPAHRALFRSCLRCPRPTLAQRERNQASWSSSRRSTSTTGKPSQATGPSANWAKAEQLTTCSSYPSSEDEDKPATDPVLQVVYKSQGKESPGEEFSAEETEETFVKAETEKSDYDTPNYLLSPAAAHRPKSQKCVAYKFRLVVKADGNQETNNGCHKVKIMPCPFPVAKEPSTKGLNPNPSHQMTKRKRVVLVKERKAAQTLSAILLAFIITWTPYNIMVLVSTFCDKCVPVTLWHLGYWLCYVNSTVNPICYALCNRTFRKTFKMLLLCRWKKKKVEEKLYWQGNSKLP
In words: Binding affinity to cloned human muscarinic M5 receptor expressed in CHO cells. In kind it is cell-based. The method, boiled down:
as §1

In assay [5] the target is Muscarinic acetylcholine receptor M3 (Homo sapiens, UniProt P20309). In words: Binding affinity to cloned human muscarinic M3 receptor expressed in CHO cells. Format: cell-based. The conditions noted are these: for Log Ki: cho.
Chain of Muscarinic acetylcholine receptor M3 (P20309 whole entry): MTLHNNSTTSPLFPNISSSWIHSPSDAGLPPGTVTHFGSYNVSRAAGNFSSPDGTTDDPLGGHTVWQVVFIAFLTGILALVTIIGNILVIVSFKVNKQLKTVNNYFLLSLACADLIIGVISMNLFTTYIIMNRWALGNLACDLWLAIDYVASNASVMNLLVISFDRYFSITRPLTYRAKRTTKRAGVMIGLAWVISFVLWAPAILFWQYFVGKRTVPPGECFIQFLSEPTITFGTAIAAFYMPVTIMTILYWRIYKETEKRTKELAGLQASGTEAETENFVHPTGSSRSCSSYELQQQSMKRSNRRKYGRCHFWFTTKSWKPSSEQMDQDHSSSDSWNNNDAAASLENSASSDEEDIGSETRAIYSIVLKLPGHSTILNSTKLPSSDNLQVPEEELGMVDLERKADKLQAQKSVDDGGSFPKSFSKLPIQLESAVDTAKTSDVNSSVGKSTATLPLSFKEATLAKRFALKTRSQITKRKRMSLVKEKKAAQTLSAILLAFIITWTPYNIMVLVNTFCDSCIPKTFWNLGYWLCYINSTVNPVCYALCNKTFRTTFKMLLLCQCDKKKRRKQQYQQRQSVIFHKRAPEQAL
In assay [6] the target is Muscarinic acetylcholine receptor M3 (Cavia porcellus) (UniProt Q8VH26). In words: Agonist potency at muscarinic M3 receptor in guinea pig ileum. In kind it is functional, tissue-based. The method, boiled down:
(§2)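 Isolated guinea pig tissue contractions, measured against arecaidine propargyl ester control curves. Agonists: cumulative dose-response curve after a 30 min wash, responses as % of the control maximum. Antagonists: 60 min incubation, then a new agonist curve. Parallel time-control tissues were run. Values expressed as pD2 (-log ED50) with intrinsic activity, or as pKb (-log Kb).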

Assay [7] has as its target T5, Muscarinic acetylcholine receptor M4 (Homo sapiens) (UniProt P08173).
T5 sequence (whole entry): T2 sequence (P08173 whole entry)
In words: Antagonist affinity at muscarinic M4 receptor in guinea pig lung strips. Format: functional. The conditions noted are these: Cavia porcellus, target entry is the homologue from another species. The method, boiled down:
as §2

Assay [8] concerns the target T6, Muscarinic acetylcholine receptor M1 (Homo sapiens) (UniProt P11229).
T6 sequence (whole entry): T1 sequence (P11229 whole entry)
Nature of the assay: Antagonist affinity at muscarinic M1 receptor in rabbit vas deferens. Format: functional, tissue-based. The conditions noted are these: Oryctolagus cuniculus, target entry is the homologue from another species. The method in brief:
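Field-stimulated (0.1 ms, 2 Hz, 10-15 V), contractions recorded isometrically after 1 h equilibration. Cumulative dose-response curves against p-Cl-McN-A-343 reference. Antagonists incubated 60 min before the repeat curve. Reported as pD2 (-log ED50) with intrinsic activity, or as pKb.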

Assay [9] deals with T7, Muscarinic acetylcholine receptor M2 (Homo sapiens) (UniProt P08172).
T7 sequence (whole entry): T3 sequence (P08172 whole entry)
Nature of the assay: Antagonist affinity at muscarinic M2 receptor in guinea pig atrium. Format: functional, tissue-based. The conditions noted are these: Cavia porcellus; Cardiac atrium; target entry is the homologue from another species. The method in brief:
(§3)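 Guinea pig left atria in PSS at 30 °C, paced by square-wave pulses (1 ms, 1 Hz, 5-10 V). Inotropic force recorded isometrically after 2 h equilibration, with cumulative dose-response curves to arecaidine propargyl ester as reference. Antagonists incubated 60 min after a 30 min wash, then the curve was repeated. Values given as pD2 with intrinsic activity, or as pKb.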

Assay [10] concerns the target T7, Muscarinic acetylcholine receptor M2 (Homo sapiens). In words: Agonist potency at muscarinic M2 receptor in guinea pig atrium. Format: functional, tissue-based. As to conditions: Cavia porcellus; Cardiac atrium; target entry is the homologue from another species. The method in brief:
as §3

The target in assay [11] is Muscarinic acetylcholine receptor M3 (Cavia porcellus) (UniProt Q8VH26). In words: Antagonist affinity at muscarinic M3 receptor in guinea pig ileum. Format: functional, tissue-based. The method, boiled down: as §2
Chain of Muscarinic acetylcholine receptor M3 (Cavia porcellus) (Q8VH26 1-587): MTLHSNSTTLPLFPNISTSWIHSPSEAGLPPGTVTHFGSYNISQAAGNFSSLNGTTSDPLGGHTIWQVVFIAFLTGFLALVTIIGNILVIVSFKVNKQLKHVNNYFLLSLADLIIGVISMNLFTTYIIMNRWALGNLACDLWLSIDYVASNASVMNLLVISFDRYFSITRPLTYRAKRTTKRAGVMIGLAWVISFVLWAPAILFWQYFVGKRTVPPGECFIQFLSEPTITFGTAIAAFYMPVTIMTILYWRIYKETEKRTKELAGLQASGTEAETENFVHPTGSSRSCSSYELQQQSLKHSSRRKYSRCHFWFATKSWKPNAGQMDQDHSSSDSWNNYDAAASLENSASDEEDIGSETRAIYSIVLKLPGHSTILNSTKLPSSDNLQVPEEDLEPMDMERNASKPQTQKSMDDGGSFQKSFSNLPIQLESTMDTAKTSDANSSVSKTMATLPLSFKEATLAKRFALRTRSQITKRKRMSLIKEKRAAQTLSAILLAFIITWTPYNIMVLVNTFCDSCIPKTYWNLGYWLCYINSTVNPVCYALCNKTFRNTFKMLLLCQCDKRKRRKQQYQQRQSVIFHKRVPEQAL

A word on the Ki: it is a dissociation constant, usually derived from enzyme kinetics or from competition with a known ligand. Low values mean tighter binding, high ones weaker binding. Usually pKb stands for −log10 of the Kb, conventionally taken in molar units. High values mean a low Kb, low ones a high Kb.

Take `C[C@H]1O[C@@H]([C@@H]2CCC[N+]2(C)C)C[S@@+]1[O-]` (stereo in doubt; (-)-6) [listing 1 of 2 here]: the Ki in [1] was greater than 100 µM; in [2] it was greater than 100 µM; in [3], 28.8 µM; in [4], greater than 100 µM; in assay [5], greater than 100 µM.

Take `C[C@H]1O[C@@H]([C@@H]2CCCN2C)C[S@+]1[O-]`: the Activity in [6] and in assay [10] was 0 in each case. In addition, the Ki in [1] is greater than 100 µM; in assay [2], greater than 100 µM; in assay [3], 87.1 µM; in [4], greater than 100 µM; in assay [5], greater than 100 µM. Moreover, the pKb in assay [7], in assay [8], in assay [9] and in [11] was less than 5 in each case.

In the case of `C[C@@H]1O[C@H]([C@H]2CCC[N+]2(C)C)C[S@+]1[O-]`, the Ki in assay [1], in assay [2], in [3], in assay [4] and in assay [5] was greater than 100 µM throughout.

With `C[C@H]1O[C@@H]([C@@H]2CCC[N+]2(C)C)C[S@@+]1[O-].[I-]` (stereo in doubt; (+)-7), the “Log Ki” value in [1], in [2] and in assay [5] was less than -4 in each case. For the same molecule, the figures for the Ki in assay [3] and in assay [4] were 81.3 µM and 57.5 µM, respectively.

For `C[C@@H]1O[C@H]([C@H]2CCCN2C)C[S@@+]1[O-]`, the Ki in assay [1], in assay [2], in assay [3], in assay [4] and in assay [5] was greater than 100 µM in each case.

For the molecule `C[C@H]1O[C@@H]([C@H]2CCCN2C)C[S@@+]1[O-]`, the Ki in [1], in assay [2], in assay [3], in assay [4] and in assay [5] was greater than 100 µM throughout.

Turning to `C[C@H]1O[C@@H]([C@@H]2CCC[N+]2(C)C)C[S@@+]1[O-]` (stereo in doubt; (-)-8), the Activity in [6] and in assay [10] was 0 throughout. Further, the pKb in assay [7], in assay [8], in assay [9] and in [11] was less than 5 in each case.

Take `C[C@H]1O[C@@H]([C@@H]2CCC[N+]2(C)C)C[S@@+]1[O-]` (stereo in doubt; (+)-7): the Activity in assay [6] and in [10] was 0 throughout. The pKb in assay [7], in assay [8], in assay [9] and in assay [11] was less than 5 in each case.

`C[C@@H]1O[C@H]([C@@H]2CCCN2C)C[S@+]1[O-]`: the Activity in [6] and in assay [10] was 0 throughout. Besides, the Ki in assay [1] is greater than 100 µM; in assay [2], greater than 100 µM; in assay [3], 89.1 µM; in assay [4], greater than 100 µM; in assay [5], greater than 100 µM. The pKb in assay [7], in assay [8], in [9] and in assay [11] was less than 5 in each case.

For the molecule `C[C@H]1O[C@@H]([C@@H]2CCCN2C)C[S@@+]1[O-]`, the Ki in assay [1], in assay [2], in assay [3], in assay [4] and in assay [5] was greater than 100 µM each time.

On to `C[C@@H]1O[C@H]([C@H]2CCCN2C)C[S@+]1[O-]`, for which the Ki in [1], in assay [2], in assay [3], in assay [4] and in [5] was greater than 100 µM in each case.

On to `C[C@H]1O[C@@H]([C@H]2CCCN2C)C[S@+]1[O-]`, for which the Ki in assay [1], in [2], in assay [3], in assay [4] and in assay [5] was greater than 100 µM in each case.

For `C[C@H]1O[C@@H]([C@@H]2CCC[N+]2(C)C)C[S@+]1[O-]`, the Activity in [6] and in [10] was 0 each time. In addition, the Ki in [1] was greater than 100 µM; in assay [2] it was greater than 100 µM; in assay [3], 77.6 µM; in [4], greater than 100 µM; in [5] it was greater than 100 µM. The pKb in assay [7], in assay [8], in assay [9] and in [11] was less than 5 in each case.

For `C[C@H]1O[C@@H]([C@@H]2CCC[N+]2(C)C)C[S@@+]1[O-].[I-]` (stereo in doubt; (-)-8), the “Log Ki” value in assay [1], in assay [2] and in [5] was less than -4 throughout. Further, the Ki in assay [3] and in [4] was greater than 100 µM in each case.

For the molecule `C[C@@H]1O[C@H]([C@@H]2CCCN2C)C[S@@+]1[O-]`, the Activity in assay [6] and in assay [10] was 0 each time. The Ki in assay [1], in assay [2], in assay [3], in [4] and in [5] was greater than 100 µM each time. Moreover, the pKb in [7], in assay [8], in [9] and in assay [11] was less than 5 throughout.

`C[C@H]1O[C@@H]([C@@H]2CCC[N+]2(C)C)C[S@@+]1[O-]` (stereo in doubt; (-)-6) [listing 2 of 2 here]: the Activity in assay [6] and in assay [10] was 0 each time. Besides, the pKb in [7], in [8], in assay [9] and in assay [11] was less than 5 in each case.

(Values after ChEMBL document CHEMBL1138195, “Highly chiral muscarinic ligands: the discovery of (2S,2'R,3'S,5'R)-1-methyl-2-(2-methyl-1,3-oxathiolan-5-yl)pyrrolidine 3-sulfoxide methyl iodide, a potent, functionally selective, M2 partial agonist” (J Med Chem, 2006).)
